In ChEMBL document CHEMBL3286377, “Microwave-assisted synthesis of C-8 aryl and heteroaryl inosines and determination of their inhibitory activities against Plasmodium falciparum purine nucleoside phosphorylase” (Eur J Med Chem, 2014):
The source made the active and inactive calls. No cut-off for these calls is given here.

How the values were obtained:
[1] = tested on: Influenza A virus H3N2; experiment: Antiviral activity against Influenza A virus H3N2 assessed as inhibition of virus-induced cytopathicity at 100 uM by cell-based assay; type: functional, organism-based
Summary of the method: (§1)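 Inhibition of virus-induced cytopathicity in confluent cell monolayers (HEL, Vero, HeLa or MDCK cells), tested at varying compound concentrations with 100 µM the level assessed. Cytopathicity was scored once it was complete in untreated virus-infected controls. Activity is expressed as EC50, the concentration reducing virus-induced cytopathicity by 50%.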

[2] = tested on: Punta Toro virus; experiment: Antiviral activity against Punta Toro virus assessed as inhibition of virus-induced cytopathicity at 100 uM by cell-based assay; type: functional, organism-based
Summary of the method: (§2)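 Confluent HEL, Vero, HeLa or MDCK monolayers were infected with 100 CCID50 of virus in the presence of varying compound concentrations. Activity is expressed as EC50, the concentration that halves virus-induced cytopathicity.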

[3] = tested on: Influenza A virus; experiment: Antiviral activity against Influenza A virus H1N1 assessed as inhibition of virus-induced cytopathicity at 100 uM by cell-based assay; type: functional, organism-based; summary of the method: as §1
[4] = tested on: Human alphaherpesvirus 1; experiment: Antiviral activity against thymidine kinase-deficient ACV-resistant Herpes simplex virus type 1 KOS assessed as inhibition of virus-induced cytopathicity at 100 uM by cell-based assay; type: functional, organism-based
Summary of the method: (§3)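 Confluent HEL, Vero, HeLa or MDCK monolayers were infected with 100 CCID50 of virus in the presence of varying compound concentrations, with 100 µM the level assessed. Cytopathic effect was recorded once it was complete in untreated infected controls. EC50 is the concentration reducing virus-induced cytopathicity by 50%.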

[5] = tested on: Influenza B virus; experiment: Antiviral activity against Influenza B virus assessed as inhibition of virus-induced cytopathicity at 100 uM by cell-based assay; type: functional, organism-based; summary of the method: as §1
[6] = Half life of the compound in trifluoroacetate buffer at 50 uM at pH 1.2 by HPLC analysis; type: physicochemical
Summary of the method: (§4)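 A 5 mM DMSO stock was diluted to 50 µM final in phosphate (pH 7.4), citrate (pH 5.0) or trifluoroacetate (pH 1.2) buffer and incubated at 37 °C. Aliquots taken at 0, 0.5, 1, 4 and 24 h were analysed by reverse-phase HPLC. The mobile phase ran from 10 to 100% acetonitrile against water with 0.05% TFA over 20 min, at 1.0 mL/min.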

[7] = tested on: Escherichia coli; experiment: Inhibition of Escherichia coli PNP-mediated inosine hydrolysis assessed as residual activity at 250 uM after 1 hr by RP-HPLC analysis relative to control
Summary of the method: (§5)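 Enzyme levels were 20 nM for E. coli and M. hyorhinis PNP and 6 nM for human PNP, in buffer of 50 mM MOPS, 0.2 mM EDTA and 200 mM potassium phosphate, pH 6.5, at 37 °C. Compound (250 µM) and inosine (100 µM) were incubated 60 min. Conversion to hypoxanthine was measured by RP-18 HPLC using an NaH2PO4/heptanesulfonate (pH 3.2) to acetonitrile gradient.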

[8] = tested on: Respiratory syncytial virus; experiment: Antiviral activity against Respiratory syncytial virus Long assessed as inhibition of virus-induced cytopathicity at 100 uM by cell-based assay; type: functional, organism-based; summary of the method: as §2
[9] = Hydrolytic stability of the compound in phosphate buffer at 50 uM at pH 7.4 up to 24 hrs by HPLC analysis; type: physicochemical; details: pH 7.4, 24 h; summary of the method: as §4
[10] = tested on: HeLa; experiment: Cytotoxicity against human HeLa cells up to 100 uM; type: cell-based
[11] = tested on: CCRF-CEM; experiment: Cytotoxicity against human CEM cells up to 100 uM; type: cell-based
[12] = tested on: Sindbis virus; experiment: Antiviral activity against Sindbis virus assessed as inhibition of virus-induced cytopathicity at 100 uM by cell-based assay; type: functional, organism-based; summary of the method: as §2
[13] = tested on: Human alphaherpesvirus 2; experiment: Antiviral activity against Herpes simplex virus type 2 Lyons assessed as inhibition of virus-induced cytopathicity at 100 uM by cell-based assay; type: functional, organism-based; summary of the method: as §2
[14] = tested on: Mammalian orthoreovirus 1; experiment: Antiviral activity against Reovirus 1 assessed as inhibition of virus-induced cytopathicity at 100 uM by cell-based assay; type: functional; summary of the method: as §2
[15] = Inhibition of Plasmodium falciparum PNP expressed in Escherichia coli BL21(DE3) using inosine as substrate by spectrophotometric analysis; details: read-out: Ki
Summary of the method: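 Recombinant PfPNP (His-vector, E. coli BL21(DE3), 1 mM IPTG, 37 °C, 4 h) was assayed at 25 nM. The mix held 50 mM KH2PO4 pH 7.5, 60 mU xanthine oxidase and 25 µM inosine, at 25 °C. Uric acid formation was followed at 293 nm. Rates were measured at five or more inhibitor concentrations.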

[16] = tested on: Coxsackievirus B4; experiment: Antiviral activity against Coxsackievirus B4 assessed as inhibition of virus-induced cytopathicity at 100 uM by cell-based assay; type: functional, organism-based; summary of the method: as §2
[17] = tested on: Human alphaherpesvirus 2; experiment: Antiviral activity against Herpes simplex virus type 2 G assessed as inhibition of virus-induced cytopathicity at 100 uM by cell-based assay; type: functional, organism-based; details: strain G; summary of the method: as §2
[18] = tested on: Vero; experiment: Cytotoxicity against African green monkey Vero cells up to 100 uM; type: cell-based; details: chlorocebus sabaeus
[19] = tested on: Human respirovirus 3; experiment: Antiviral activity against Parainfluenza virus 3 assessed as inhibition of virus-induced cytopathicity at 100 uM by cell-based assay; type: functional, organism-based; summary of the method: as §2
[20] = Hydrolytic stability of the compound in citrate buffer at 50 uM at pH 5 up to 24 hrs by HPLC analysis; type: physicochemical; details: pH 5, 24 h; summary of the method: as §4
[21] = tested on: Human alphaherpesvirus 1; experiment: Antiviral activity against Herpes simplex virus type 1 KOS assessed as inhibition of virus-induced cytopathicity at 100 uM by cell-based assay; type: functional, organism-based; summary of the method: as §2
[22] = tested on: Vesicular stomatitis virus; experiment: Antiviral activity against Vesicular stomatitis virus assessed as inhibition of virus-induced cytopathicity at 100 uM by cell-based assay; type: functional, organism-based; summary of the method: as §3
[23] = target: T1, Purine nucleoside phosphorylase (Homo sapiens) (UniProt P00491); experiment: Inhibition of human PNP-mediated inosine hydrolysis assessed as residual activity at 250 uM after 1 hr by RP-HPLC analysis relative to control; summary of the method: as §5
T1 sequence (whole entry): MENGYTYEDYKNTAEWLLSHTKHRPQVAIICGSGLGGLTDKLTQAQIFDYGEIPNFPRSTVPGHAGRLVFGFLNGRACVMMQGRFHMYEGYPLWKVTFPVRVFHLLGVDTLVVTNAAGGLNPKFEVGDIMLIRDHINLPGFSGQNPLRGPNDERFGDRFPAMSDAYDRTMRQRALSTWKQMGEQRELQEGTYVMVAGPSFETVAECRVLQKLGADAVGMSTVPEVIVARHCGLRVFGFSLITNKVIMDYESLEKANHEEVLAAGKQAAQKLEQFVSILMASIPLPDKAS

[24] = tested on: MDCK; experiment: Cytotoxicity against MDCK cells up to 100 uM; type: cell-based, Canis lupus familiaris; details: dog
[25] = tested on: Mesomycoplasma hyorhinis; experiment: Inhibition of Mycoplasma hyorhinis PNP-mediated inosine hydrolysis assessed as residual activity at 250 uM after 1 hr by RP-HPLC analysis relative to control; summary of the method: as §5
[26] = tested on: Vaccinia virus; experiment: Antiviral activity against Vaccinia virus Lederle assessed as inhibition of virus-induced cytopathicity at 100 uM by cell-based assay; type: functional, organism-based; details: Orthopoxvirus vaccinia; summary of the method: as §3
[27] = tested on: HEL; experiment: Cytotoxicity against HEL up to 100 uM; type: cell-based; details: human
[28] = tested on: Plasmodium falciparum; experiment: Antiplasmodial activity against chloroquine-sensitive Plasmodium falciparum 3D7 assessed as growth inhibition at 25 uM; type: functional, organism-based
Summary of the method: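 Intraerythrocytic-stage growth assay against the chloroquine-sensitive P. falciparum 3D7 strain. Compounds were tested at a single level of 25 µM, with chloroquine run in the same assay as reference.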

[29] = tested on: Plasmodium falciparum; experiment: Inhibition of Plasmodium falciparum PNP expressed in Escherichia coli BL21(DE3) using inosine as substrate at 200 uM by spectrophotometric analysis

For `O=c1[nH]cnc2c1nc(-c1ccc(C(F)(F)F)cc1)n2[C@@H]1O[C@H](CO)[C@@H](O)[C@H]1O`, the Activity [1] was “inactive”, the Activity [2] was “inactive” and the Activity [3] was “inactive”. The Activity [4] was “inactive”, the Activity [5] was “inactive” and the half-life at 50 µM [6] was 300 min. For the same compound, the Activity [7] was 96%, the Activity [8] was “inactive” and the Stability [9] was “Stable”. For the same compound, the Activity [10] was “Non-toxic”, the Activity [11] was “Non-toxic” and the Activity [12] was “inactive”. The Activity [13] was “inactive”, the Activity [14] was “inactive” and the Ki [15] was 3.69 µM. For the same compound, the Activity [16] was “inactive”, the Activity [17] was “inactive” and the Activity [18] was “Non-toxic”. The Activity [19] was “inactive”, the Stability [20] was “Stable” and the Activity [21] was “inactive”. The Activity [22] was “inactive”, the Activity [23] was 96% and the Activity [24] was “Non-toxic”. For the same compound, the Activity [25] was 96%, the Activity [26] was “inactive” and the Activity [27] was “Non-toxic”. The “growth inhibition (GI)” value [28] was “inactive”.
With `O=c1[nH]cnc2c1nc(-c1cccnc1)n2[C@@H]1O[C@H](CO)[C@@H](O)[C@H]1O` the Activity [1] was “inactive”, the Activity [2] was “inactive” and the Activity [3] was “inactive”. For the same compound, the Activity [4] was “inactive”, the Activity [5] was “inactive” and the half-life at 50 µM [6] was 900 min. The Activity [8] was “inactive”, the Stability [9] was “Stable” and the inhibition [29] was “inactive”. For the same compound, the Activity [10] was “Non-toxic”, the Activity [11] was “Non-toxic” and the Activity [12] was “inactive”. The Activity [13] was “inactive”, the Activity [14] was “inactive” and the Activity [16] was “inactive”. The Activity [17] was “inactive”, the Activity [18] was “Non-toxic” and the Activity [19] was “inactive”. The Stability [20] was “Stable”, the Activity [21] was “inactive” and the Activity [22] was “inactive”. The Activity [24] was “Non-toxic”, the Activity [26] was “inactive” and the Activity [27] was “Non-toxic”.
With `COc1ccc(-c2nc3c(=O)[nH]cnc3n2[C@@H]2O[C@H](CO)[C@@H](O)[C@H]2O)cc1` the Activity [1] was “inactive”, the Activity [2] was “inactive” and the Activity [3] was “inactive”. For the same compound, the Activity [4] was “inactive”, the Activity [5] was “inactive” and the half-life at 50 µM [6] was 300 min. For the same compound, the Activity [8] was “inactive”, the Stability [9] was “Stable” and the inhibition [29] was “inactive”. For the same compound, the Activity [10] was “Non-toxic”, the Activity [11] was “Non-toxic” and the Activity [12] was “inactive”. The Activity [13] was “inactive”, the Activity [14] was “inactive” and the Activity [16] was “inactive”. The Activity [17] was “inactive”, the Activity [18] was “Non-toxic” and the Activity [19] was “inactive”. For the same compound, the Stability [20] was “Stable”, the Activity [21] was “inactive” and the Activity [22] was “inactive”. The Activity [24] was “Non-toxic”, the Activity [26] was “inactive” and the Activity [27] was “Non-toxic”.
